From ChEMBL document CHEMBL3877334, “Structural Requirements of HDAC Inhibitors: SAHA Analogues Modified at the C2 Position Display HDAC6/8 Selectivity” (ACS Med Chem Lett, 2017)
The source made the active and inactive calls. No cut-off for these calls is given here.

Assays:
[1] = target: T1, Protein deacetylase HDAC6 (Homo sapiens) (UniProt Q9UBN7); assay: Inhibition of HDAC6 in human HeLaS3 cells at 5 uM preincubated for 15 mins followed by HDAC-Glo substrate addition measured after 30 to 45 mins by ELISA; type: cell-based; conditions: HeLa S3
T1 sequence (whole entry): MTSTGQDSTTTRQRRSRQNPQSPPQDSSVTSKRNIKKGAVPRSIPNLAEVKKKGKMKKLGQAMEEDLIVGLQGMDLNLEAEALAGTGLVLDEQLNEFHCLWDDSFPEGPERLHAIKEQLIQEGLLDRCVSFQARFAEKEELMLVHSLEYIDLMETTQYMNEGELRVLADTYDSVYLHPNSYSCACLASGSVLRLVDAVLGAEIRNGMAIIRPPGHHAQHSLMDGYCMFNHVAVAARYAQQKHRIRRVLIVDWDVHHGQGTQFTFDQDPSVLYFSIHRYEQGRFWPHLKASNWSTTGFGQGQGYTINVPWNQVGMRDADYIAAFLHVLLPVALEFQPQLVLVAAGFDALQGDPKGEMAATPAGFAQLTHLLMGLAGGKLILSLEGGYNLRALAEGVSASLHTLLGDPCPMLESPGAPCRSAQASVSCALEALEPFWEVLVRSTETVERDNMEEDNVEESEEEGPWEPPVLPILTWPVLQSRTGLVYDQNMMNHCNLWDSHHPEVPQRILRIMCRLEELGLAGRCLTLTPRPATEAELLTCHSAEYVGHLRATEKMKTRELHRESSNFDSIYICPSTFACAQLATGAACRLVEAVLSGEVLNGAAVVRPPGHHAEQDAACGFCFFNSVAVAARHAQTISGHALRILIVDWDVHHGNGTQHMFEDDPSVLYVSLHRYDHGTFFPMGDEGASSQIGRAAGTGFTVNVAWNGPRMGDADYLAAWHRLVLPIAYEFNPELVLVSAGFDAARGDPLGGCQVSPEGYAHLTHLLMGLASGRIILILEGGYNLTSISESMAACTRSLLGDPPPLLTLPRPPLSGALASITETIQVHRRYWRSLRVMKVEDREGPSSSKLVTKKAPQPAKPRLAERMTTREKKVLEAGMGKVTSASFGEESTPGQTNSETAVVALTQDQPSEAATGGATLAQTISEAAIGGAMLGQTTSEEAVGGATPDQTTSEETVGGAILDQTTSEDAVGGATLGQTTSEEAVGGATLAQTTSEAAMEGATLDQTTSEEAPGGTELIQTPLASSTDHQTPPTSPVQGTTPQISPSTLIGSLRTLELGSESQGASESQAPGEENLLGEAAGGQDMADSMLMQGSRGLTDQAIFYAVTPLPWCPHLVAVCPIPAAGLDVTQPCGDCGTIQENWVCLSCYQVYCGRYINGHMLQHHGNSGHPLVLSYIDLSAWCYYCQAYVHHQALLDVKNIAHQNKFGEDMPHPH
How it was run: (§1)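 ELISA-based HDAC activity assay using mammalian-derived HDAC1, -2, -3 and -6. Each analogue was screened at a single concentration, 5 or 10 μM. Data are mean percent deacetylase activity from at least three independent trials with standard error.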

[2] = target: T2, Protein deacetylase HDAC6 (Homo sapiens, UniProt Q9UBN7); assay: Inhibition of HDAC6 in human HeLaS3 cells preincubated for 15 mins followed by HDAC-Glo substrate addition measured after 30 to 45 mins by ELISA; type: cell-based, HeLa S3
T2 sequence (Q9UBN7 whole entry): T1 sequence (whole entry)

cells [3] = type: functional, cell-based; conditions: Homo sapiens, MOLM-13, 44 h
HeLa S3 [4] = assay: Selectivity ratio of IC50 for HDAC2 in human HeLaS3 cells to IC50 for full length human C-terminal His-tag HDAC8 expressed in baculovirus expression system
[5] = target: T1, Protein deacetylase HDAC6 (Homo sapiens); assay: Inhibition of HDAC6 in human U937 cells assessed as increase in alpha-tubulin acetylation at Lys-40 residue after 18 hrs by Western blot method; type: cell-based; conditions: U-937
How it was run: (§2)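 U937 myeloid leukemia cells were treated with compound, with a 1% DMSO control. For the concentration series the range was 10–60 μM. Cells were then lysed, run on SDS-PAGE and Western blotted for acetyl-α-tubulin and acetyl-histone H3, with GAPDH as load control. Band intensities were quantified as fold increase, given as mean of four independent trials with standard error.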

Histone deacetylase 1 = Histone deacetylase 1 (Homo sapiens, UniProt Q13547); assay: Inhibition of HDAC1 in human HeLaS3 cells preincubated for 15 mins followed by HDAC-Glo substrate addition measured after 30 to 45 mins by ELISA; type: cell-based, HeLa S3
Sequence of Histone deacetylase 1 (Q13547 whole entry): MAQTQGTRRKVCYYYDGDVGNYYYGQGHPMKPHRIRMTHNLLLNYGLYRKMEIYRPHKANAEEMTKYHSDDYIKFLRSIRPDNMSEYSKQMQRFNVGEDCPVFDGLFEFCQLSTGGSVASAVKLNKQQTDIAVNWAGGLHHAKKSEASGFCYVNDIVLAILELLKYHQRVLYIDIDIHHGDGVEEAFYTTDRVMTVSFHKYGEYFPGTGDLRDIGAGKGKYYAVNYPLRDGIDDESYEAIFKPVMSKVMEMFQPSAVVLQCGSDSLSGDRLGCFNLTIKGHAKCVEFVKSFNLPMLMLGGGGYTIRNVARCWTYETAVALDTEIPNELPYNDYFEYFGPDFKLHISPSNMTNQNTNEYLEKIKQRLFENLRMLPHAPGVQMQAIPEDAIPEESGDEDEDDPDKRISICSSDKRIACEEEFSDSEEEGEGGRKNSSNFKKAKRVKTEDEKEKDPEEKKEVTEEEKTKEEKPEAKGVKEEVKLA

cells [6] = type: functional, cell-based; conditions: Homo sapiens, Jurkat, 44 h
Histone deacetylase 3 = Histone deacetylase 3 (Homo sapiens, UniProt O15379); assay: Inhibition of HDAC3 in human HeLaS3 cells preincubated for 15 mins followed by HDAC-Glo substrate addition measured after 30 to 45 mins by ELISA; type: cell-based, HeLa S3
Sequence of Histone deacetylase 3 (O15379 whole entry): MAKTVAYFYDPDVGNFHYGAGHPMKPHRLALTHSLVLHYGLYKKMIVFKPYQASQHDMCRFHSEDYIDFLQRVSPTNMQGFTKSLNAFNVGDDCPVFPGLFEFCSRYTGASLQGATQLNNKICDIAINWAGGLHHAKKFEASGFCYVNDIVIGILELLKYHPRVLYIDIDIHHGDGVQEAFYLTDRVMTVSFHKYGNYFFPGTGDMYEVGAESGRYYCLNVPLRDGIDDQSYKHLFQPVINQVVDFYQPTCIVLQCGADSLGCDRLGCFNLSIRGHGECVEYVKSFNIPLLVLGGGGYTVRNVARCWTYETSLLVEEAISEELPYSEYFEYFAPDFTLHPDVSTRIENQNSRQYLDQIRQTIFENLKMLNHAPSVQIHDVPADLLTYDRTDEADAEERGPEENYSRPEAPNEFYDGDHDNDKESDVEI

HeLa S3 [7] = assay: Selectivity ratio of IC50 for HDAC1 in human HeLaS3 cells to IC50 for HDAC6 in human HeLaS3 cells; type: cell-based
How it was run: (§3)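 Ratio of IC50 values measured with the ELISA-based HDAC activity assay using mammalian-derived HDAC isoforms. Each IC50 is the mean of at least two independent trials with standard error.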

HeLa S3 [8] = assay: Selectivity ratio of IC50 for HDAC1 in human HeLaS3 cells to IC50 for full length human C-terminal His-tag HDAC8 expressed in baculovirus expression system
cells [9] = type: functional, cell-based; conditions: Homo sapiens, U-937, 44 h
[10] = Cytotoxicity against human Jurkat cells assessed as cell viability at 10 uM after 44 hrs by MTT assay relative to control; type: functional; conditions: read-out: Activity
How it was run: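 MTT viability assay in Jurkat cells at 1 and 10 μM. Data are mean percent viability from at least three independent trials with standard error.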

Histone deacetylase 2 = Histone deacetylase 2 (Homo sapiens, UniProt Q92769); assay: Inhibition of HDAC2 in human HeLaS3 cells preincubated for 15 mins followed by HDAC-Glo substrate addition measured after 30 to 45 mins by ELISA; type: cell-based, HeLa S3
Sequence of Histone deacetylase 2 (Q92769 whole entry): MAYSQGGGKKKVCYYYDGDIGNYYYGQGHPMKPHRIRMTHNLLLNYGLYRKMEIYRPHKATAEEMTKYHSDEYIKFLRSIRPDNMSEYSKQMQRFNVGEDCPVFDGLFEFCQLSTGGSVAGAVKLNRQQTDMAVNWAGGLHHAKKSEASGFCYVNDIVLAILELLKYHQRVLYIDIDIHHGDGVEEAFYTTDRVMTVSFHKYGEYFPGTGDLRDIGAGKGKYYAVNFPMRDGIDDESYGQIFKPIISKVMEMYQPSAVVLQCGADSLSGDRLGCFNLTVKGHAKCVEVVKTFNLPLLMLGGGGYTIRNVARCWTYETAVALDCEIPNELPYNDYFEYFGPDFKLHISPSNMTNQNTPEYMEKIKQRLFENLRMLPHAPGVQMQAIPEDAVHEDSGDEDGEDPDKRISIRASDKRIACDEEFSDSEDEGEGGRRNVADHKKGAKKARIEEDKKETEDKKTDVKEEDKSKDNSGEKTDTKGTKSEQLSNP

Histone deacetylase 8 = target: T3, Histone deacetylase 8 (Homo sapiens, UniProt Q9BY41); assay: Inhibition of full length human C-terminal His-tag HDAC8 expressed in baculovirus expression system preincubated for 15 mins followed by HDAC-Glo substrate addition measured after 30 to 45 mins by ELISA
T3 sequence (Q9BY41 whole entry): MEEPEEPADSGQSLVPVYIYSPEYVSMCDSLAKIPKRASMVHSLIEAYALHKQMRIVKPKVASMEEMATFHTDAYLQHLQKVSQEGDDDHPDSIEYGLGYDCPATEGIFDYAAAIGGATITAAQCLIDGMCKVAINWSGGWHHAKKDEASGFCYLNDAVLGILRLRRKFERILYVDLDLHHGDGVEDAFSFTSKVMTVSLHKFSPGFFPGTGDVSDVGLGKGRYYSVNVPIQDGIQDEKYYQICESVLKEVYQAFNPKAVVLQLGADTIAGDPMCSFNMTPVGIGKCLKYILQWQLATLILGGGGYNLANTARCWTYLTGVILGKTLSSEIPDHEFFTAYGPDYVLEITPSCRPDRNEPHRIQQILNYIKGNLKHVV

[11] = target: T1, Protein deacetylase HDAC6 (Homo sapiens); assay: Inhibition of HDAC6 in human U937 cells assessed as increase in alpha-tubulin acetylation at Lys-40 residue at 30 uM after 18 hrs by Western blot method; type: cell-based; conditions: U-937; how it was run: as §2
HeLa S3 [12] = assay: Selectivity ratio of IC50 for HDAC3 in human HeLaS3 cells to IC50 for full length human C-terminal His-tag HDAC8 expressed in baculovirus expression system
HeLa S3 [13] = assay: Selectivity ratio of IC50 for HDAC2 in human HeLaS3 cells to IC50 for HDAC6 in human HeLaS3 cells; type: cell-based; how it was run: as §3
HeLa S3 [14] = assay: Selectivity ratio of IC50 for HDAC3 in human HeLaS3 cells to IC50 for HDAC6 in human HeLaS3 cells; type: cell-based; how it was run: as §3
[15] = target: T1, Protein deacetylase HDAC6 (Homo sapiens); assay: Inhibition of HDAC6 in human HeLaS3 cells at 10 uM preincubated for 15 mins followed by HDAC-Glo substrate addition measured after 30 to 45 mins by ELISA; type: cell-based; conditions: HeLa S3; how it was run: as §1

Structure (SMILES)	inhibition [1]	IC50 (Histone deacetylase 1)	IC50 (Histone deacetylase 3)	IC50 (Histone deacetylase 2)	IC50 (Histone deacetylase 8)	Ratio IC50 (HeLa S3 [4])	Ratio IC50 (HeLa S3 [8])	Ratio IC50 (HeLa S3 [12])	also measured
CC(CCCCCC(=O)Nc1ccccc1)C(=O)NO (stereo not drawn)	Active	–	–	–	–	–	–	–	–
CCCCCCC(CCCCCC(=O)Nc1ccccc1)C(=O)NO (stereo not drawn)	Active	180 µM	98 µM	180 µM	2 µM	49 to 300	49 to 300	49 to 300	IC50 [2]: 0.6 µM; EC50 (cells [3]): 10.5 µM; inhibition [5]: Dose-dependent effect; EC50 (cells [6]): 11.8 µM; Ratio IC50 (HeLa S3 [7]): 49 to 300; EC50 (cells [9]): 13.8 µM; viability at 10 µM [10]: 47%; inhibition [11]: Active; Ratio IC50 (HeLa S3 [13]): 49 to 300; Ratio IC50 (HeLa S3 [14]): 49 to 300
CCCCCC(CCCCCC(=O)Nc1ccccc1)C(=O)NO (stereo not drawn)	Active	48 µM	43 µM	58 µM	1.3 µM	33 to 92	33 to 92	33 to 92	IC50 [2]: 0.85 µM; Ratio IC50 (HeLa S3 [7]): 33 to 92; inhibition [11]: Active; Ratio IC50 (HeLa S3 [13]): 33 to 92; Ratio IC50 (HeLa S3 [14]): 33 to 92
CCCCCC[C@H](CCCCCC(=O)Nc1ccccc1)C(=O)NO	–	–	–	–	0.71 µM	–	–	–	–
CCCCCC[C@@H](CCCCCC(=O)Nc1ccccc1)C(=O)NO	–	330 µM	530 µM	580 µM	3.1 µM	106 to 187	106 to 187	106 to 187	–
CCCCC(CCCCCC(=O)Nc1ccccc1)C(=O)NO (stereo not drawn)	–	–	–	–	–	–	–	–	inhibition [15]: Active

More lines, main results first:

inhibition [1]	IC50 (Histone deacetylase 1)	IC50 (Histone deacetylase 3)	IC50 (Histone deacetylase 2)	IC50 (Histone deacetylase 8)	Structure (SMILES)	Ratio IC50 (HeLa S3 [4])	Ratio IC50 (HeLa S3 [8])	Ratio IC50 (HeLa S3 [12])	also measured
Active	–	–	–	–	CCC(CCCCCC(=O)Nc1ccccc1)C(=O)NO (stereo not drawn)	–	–	–	–
Active	84 µM	91 µM	110 µM	1.2 µM	O=C(CCCCCC(Cc1ccccc1)C(=O)NO)Nc1ccccc1 (stereo not drawn)	33 to 92	33 to 92	33 to 92	IC50 [2]: 1.5 µM; Ratio IC50 (HeLa S3 [7]): 33 to 92; inhibition [11]: Active; Ratio IC50 (HeLa S3 [13]): 33 to 92; Ratio IC50 (HeLa S3 [14]): 33 to 92
Active	–	–	–	–	CCCC(CCCCCC(=O)Nc1ccccc1)C(=O)NO (stereo not drawn)	–	–	–	–
Active	–	–	–	–	C=CCC(CCCCCC(=O)Nc1ccccc1)C(=O)NO (stereo not drawn)	–	–	–	–
Active	–	–	–	–	C#CCC(CCCCCC(=O)Nc1ccccc1)C(=O)NO (stereo not drawn)	–	–	–	–
